Experimental data from different studies.
Each line is one published result; the experiments were not run side by side. Converted amounts (≈) assume the structure as drawn.

CC(=O)OC[C@@]1(C)[C@H]2CC[C@@H]3CN(C(C)C)[C@@H](C4=CCOC4=O)C[C@H]3[C@]2(C)CC[C@H]1OC(C)=O — inhibition (unidentified human coronavirus; cytopathic effect; MRC5; 25 µM, 72 h): 80%
COC(=O)N[C@H](C(=O)N1CCC[C@H]1c1ncc(-c2ccc(-c3ccc(-c4cnc([C@@H]5CCCN5C(=O)[C@@H](NC(=O)OC)C(C)C)[nH]4)cc3)cc2)[nH]1)C(C)C — EC50 (Hepatitis C virus; viral replication, inhibitor; HEK-293T, GETYPE2A; replicon): 0.0035 nM
CC(=O)OC[C@@]1(C)[C@H]2CC[C@@H]3CN(Cc4ccccc4C)[C@@H](C4=CCOC4=O)C[C@H]3[C@]2(C)CC[C@H]1OC(C)=O — inhibition (unidentified human coronavirus; cytopathic effect; MRC5; 25 µM, 72 h): 71.4%
CCOC(=O)c1c(N)csc1-c1cn(-c2ccccc2)nc1-c1ccc(C)cc1 — MBC (Acinetobacter baumannii; microbial killing, broth dilution): 0.25 µg/mL
COc1ccc(CN2C[C@H]3CC[C@@H]4[C@](C)(CO)[C@H](O)CC[C@@]4(C)[C@@H]3C[C@@H]2C2=CCOC2=O)cc1 — inhibition (unidentified human coronavirus; cytopathic effect; MRC5; 25 µM, 72 h): 1.9%
CCOC(=O)N[C@H](CC(C)C)C(=O)N1CCC[C@H]1C(=O)Nc1cccc(C#CC#Cc2cccc(NC(=O)[C@@H]3CCCN3C(=O)[C@@H](CC(C)C)NC(=O)OCC)c2)c1 — EC50 (Hepatitis C virus; viral replication, inhibitor, luciferase; Huh-5-2, GETYPE1B; 72 h, replicon): 0.0411 nM
Cc1ccc(S(=O)(=O)Nc2nc(N)c(-c3nc4ccccc4s3)c(-c3ccc(Cl)cc3)n2)cc1 — IC50 (Enterovirus B; plaque formation; BGM, B4): 74 µg/mL
Nc1nc(-c2ccccc2)nc2[nH]nc(Nc3ccc(C(F)(F)F)cc3)c12 — IC50 (Enterovirus B; cytopathic effect; HeLa, CVB3): 0.14 µM
CCOC(=O)N[C@@H](CC(C)C)C(=O)N1CCC[C@@H]1C(=O)Nc1ccc(C#CC#Cc2ccc(NC(=O)[C@H]3CCCN3C(=O)[C@H](CC(C)C)NC(=O)OCC)cc2)cc1 — EC50 (Hepatitis C virus; viral replication, inhibitor, luciferase; Huh-5-2, GETYPE1B; 72 h, replicon): 5630 nM
OC[C@H]1O[C@@H](n2cnc3c(NCc4ccccc4)nc(Cl)nc32)[C@@H](F)[C@@H]1F — EC50 (Hepatitis C virus; viral replication, inhibitor; Huh-7; replicon): 2900 nM
COC(=O)N[C@H](C(=O)N1CCC[C@H]1c1nc(-c2ccc(-c3ccc(-c4c[nH]c([C@@H]5CCCN5C(=O)[C@@H](NC(=O)OC)C(C)C)n4)cc3)cc2)c[nH]1)C(C)C — EC50 (Hepatitis C virus; viral replication, inhibitor, luciferase; GETYPE4A; replicon): 0.021 nM
[N-]=[N+]=Nc1nc(N=[N+]=[N-])c2ncn([C@@H]3O[C@H](COC(=O)c4ccccc4)[C@@H](F)[C@@H]3F)c2n1 — EC50 (Hepatitis C virus; viral replication, inhibitor; Huh-7; replicon): > 10000 nM
Cc1c(NN=C2SC(C(C#N)=Cc3ccc(Cl)cc3)=NC2=O)c(=O)n(-c2ccccc2)n1C — inhibition zone (Acinetobacter baumannii; microbial growth, well diffusion; 100000 µg/mL): 13 mm
COc1ccc(CN2C[C@H]3CC[C@@H]4[C@](C)(COC(C)=O)[C@H](OC(C)=O)CC[C@@]4(C)[C@@H]3C[C@@H]2C2=CCOC2=O)cc1 — inhibition (unidentified human coronavirus; cytopathic effect; MRC5; 25 µM, 72 h): 5.1%
CC(C)COC(=O)N[C@H](C(=O)N1CCC[C@H]1C(=O)Nc1cccc(C#CC#Cc2cccc(NC(=O)[C@@H]3CCCN3C(=O)[C@@H](NC(=O)OCC(C)C)C(C)C)c2)c1)C(C)C — EC50 (Hepatitis C virus; viral replication, inhibitor, luciferase; Huh-5-2, GETYPE1B; 72 h, replicon): 380 nM
CCOC(=O)C=c1[nH]c(=O)c(=Cc2cn(-c3ccccc3)nc2-c2ccc(C)cc2)s1 — inhibition zone (Acinetobacter baumannii; microbial growth, well diffusion; 100000 µg/mL): 11 mm
CCCCCCC/C=C/C(=O)N1C(=O)/C(=C(/C)O)C(=O)C1Cc1ccc(OC(C)(C)C)cc1 (stereo not shown) — MIC (Proteus mirabilis; microbial growth; ATCC25933): > 200 µg/mL
COc1nc(Cl)nc2c1ncn2[C@@H]1O[C@H](CO)[C@@H](F)[C@@H]1F — EC90 (Hepatitis C virus; viral replication, inhibitor; Huh-7; replicon): > 10 µM
CO[C@@H](C(N)=O)[C@H](NC(=O)c1ccc(NC(=O)c2ccc(C#N)cc2)cc1)C(=O)Nc1ccc(C(=O)Nc2ccc(C(=O)Nc3ccc(C(=O)O)cc3)c(O)c2OC(C)C)cc1 — MIC (Proteus mirabilis; microbial growth; DSM4479): 4 µg/mL (≈ 4.75 µM)
C/C(O)=C1\C(=O)C(CC(C)C)N(C(=O)C=Cc2ccccc2)C1=O (stereo not shown) — MIC (Proteus mirabilis; microbial growth; ATCC25933): > 200 µg/mL
COc1nc(OC)c2ncn([C@@H]3O[C@H](CO)[C@@H](F)[C@@H]3F)c2n1 — EC90 (Hepatitis C virus; viral replication, inhibitor; Huh-7; replicon): > 10 µM
Cc1c(NC(=O)CC2=NC(=O)CS2)c(=O)n(-c2ccccc2)n1C — MBC (Acinetobacter baumannii; microbial killing, broth dilution): 0.25 µg/mL
CCCCOC(=O)N[C@H](C(=O)N1CCC[C@H]1C(=O)Nc1ccc(C#CC#Cc2ccc(NC(=O)[C@@H]3CCCN3C(=O)[C@@H](NC(=O)OCCCC)C(C)C)cc2)cc1)C(C)C — EC50 (Hepatitis C virus; viral replication, inhibitor, luciferase; Huh-5-2, GETYPE1B; 72 h, replicon): 919 nM
NC(=O)c1ncn([C@@H]2O[C@H](CO)[C@@H](O)[C@H]2O)n1 — IC50 (Enterovirus B; cytopathic effect; Vero, B3 CVB3): 1580 µM
CCCCCCC/C=C/C(=O)N1C(=O)/C(=C(/C)O)C(=O)C1CCC(=O)O (stereo not shown) — MIC (Proteus mirabilis; microbial growth; ATCC25933): > 200 µg/mL
CCOC(=O)N[C@@H](C(=O)N1CCC[C@@H]1C(=O)Nc1ccc(C#CC#Cc2ccc(NC(=O)[C@H]3CCCN3C(=O)[C@H](NC(=O)OCC)C(C)C)cc2)cc1)C(C)C — EC50 (Hepatitis C virus; viral replication, inhibitor, luciferase; Huh-5-2, GETYPE1B; 72 h, replicon): > 10000 nM
CC(=O)OC[C@@]1(C)[C@H]2CC[C@@H]3CN(Cc4cccc(Cl)c4)[C@@H](C4=CCOC4=O)C[C@H]3[C@]2(C)CC[C@H]1OC(C)=O — inhibition (unidentified human coronavirus; cytopathic effect; MRC5; 25 µM, 72 h): 116%
N#CC(=Cc1ccccc1O)C1=NC(=O)C(=Cc2cn(-c3ccccc3)nc2-c2ccccc2)S1 — inhibition zone (Acinetobacter baumannii; microbial growth, well diffusion; 100000 µg/mL): 25 mm
O=C(Nc1ccccc1-c1ccc(F)c(F)c1)c1nccnc1C(F)(F)F — EC50 (Colletotrichum orbiculare; microbial growth): > 100 µg/mL
CC(=O)OC[C@@]1(C)[C@H]2CC[C@@H]3CN(Cc4ccc(Br)cc4)[C@@H](C4=CCOC4=O)C[C@H]3[C@]2(C)CC[C@H]1OC(C)=O — inhibition (unidentified human coronavirus; cytopathic effect; MRC5; 25 µM, 72 h): 107%
Nc1ncnc2c1c([N+](=O)[O-])cn2[C@@H]1C=C(CO)[C@@H](O)[C@H]1O — inhibition (Hepatitis C virus; viral replication, inhibitor, luciferase; Huh7 ET; 20 µM, replicon): 31.5%
Nc1nc(N)c2ncn([C@@H]3O[C@H](CO)[C@@H](F)[C@@H]3F)c2n1 — EC50 (Hepatitis C virus; viral replication, inhibitor; Huh-7; replicon): > 10000 nM
CCn1cc(C(=O)O)c(=O)c2cc(F)c(N3CCNCC3)cc21 — MBC (Acinetobacter baumannii; microbial killing, broth dilution; BAA747): 16 µM
Cc1cn([C@H]2C[C@H](N=[N+]=[N-])[C@@H](CO)O2)c(=O)[nH]c1=O — EC50 (Hepatitis C virus; viral replication, inhibitor; Huh-7; replicon): > 10000 nM
Cc1ccc(S(=O)(=O)Nc2ncc(-c3nc4ccccc4s3)c(N)n2)cc1 — IC50 (Enterovirus B; plaque formation; BGM, B4): 110 µg/mL
C/C(O)=C1\C(=O)C(CC(C)C)N(C(=O)CCCCCc2ccccc2)C1=O (stereo not shown) — MIC (Proteus mirabilis; microbial growth; ATCC25933): > 200 µg/mL
O=C(CNc1nc(NS(=O)(=O)c2ccccc2)ncc1-c1nc2ccccc2s1)c1ccc(Cl)cc1 — IC50 (Enterovirus B; plaque formation; BGM, B4): 92 µg/mL
C[C@@]1(O)[C@H](O)[C@@H](CO)O[C@H]1n1ccc(N)nc1=O — EC90 (Hepatitis C virus; viral replication, inhibitor; Huh-7; replicon): 5.8 µM
CCCCCCC/C=C/C(=O)N1C(=O)/C(=C(\O)CCCC)C(=O)C1CC(C)C (stereo not shown) — MIC (Proteus mirabilis; microbial growth; ATCC25933): > 200 µg/mL
O=[N+]([O-])c1ccc(O)c2ncccc12 — IC50 (Acinetobacter baumannii; microbial growth; 19606): 0.56 µM
CC(C)CN1C[C@H]2CC[C@@H]3[C@]4(C)COC(C)(C)O[C@@H]4CC[C@@]3(C)[C@@H]2C[C@@H]1C1=CCOC1=O — inhibition (unidentified human coronavirus; cytopathic effect; MRC5; 25 µM, 72 h): 28.6%
Cc1c(NN=C2SC(CC#N)=NC2=O)c(=O)n(-c2ccccc2)n1C — inhibition zone (Acinetobacter baumannii; microbial growth, well diffusion; 100000 µg/mL): 15 mm
Nc1nc2c(ncn2[C@@H]2O[C@H](CO)[C@@H](F)[C@@H]2F)c(=O)[nH]1 — EC50 (Hepatitis C virus; viral replication, inhibitor; Huh-7; replicon): > 10000 nM
Cc1c(NN=C2SC(C(C#N)=Cc3ccccc3)=NC2=O)c(=O)n(-c2ccccc2)n1C — inhibition zone (Acinetobacter baumannii; microbial growth, well diffusion; 100000 µg/mL): 16 mm
CC(=O)OC[C@@]1(C)[C@H]2CC[C@@H]3CN(CCC(C)C)[C@@H](C4=CCOC4=O)C[C@H]3[C@]2(C)CC[C@H]1OC(C)=O — inhibition (unidentified human coronavirus; cytopathic effect; MRC5; 25 µM, 72 h): 105%
CCOC(=O)N[C@@H](C(=O)N1CCC[C@@H]1C(=O)Nc1cccc(C#CC#Cc2cccc(NC(=O)[C@H]3CCCN3C(=O)[C@H](NC(=O)OCC)C(C)C)c2)c1)C(C)C — EC50 (Hepatitis C virus; viral replication, inhibitor, luciferase; Huh-5-2, GETYPE1B; 72 h, replicon): > 10000 nM
